Laboratory results as given in ChEMBL document CHEMBL2321751, “Optimization of chloronitrobenzamides (CNBs) as therapeutic leads for human African trypanosomiasis (HAT)” (J Med Chem, 2013).
Converted amounts (≈) assume the structure as drawn.

Experiments:
[1] = Kinetic solubility of the compound in PBS buffer at pH 7.4 after 18 hrs by UV spectrophotometric analysis; assay type: physicochemical; conditions: for Kinetic_solubility: buffer, pH 7.4, 18 h, BLD = below limit of detection; for solubility kinetic at 18 h: PBS buffer, pH 7.4, read-out: Kinetic_solubility
In short: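 Compound from a 10 mM stock was added to PBS pH 7.4 and left 18 h at room temperature. The suspension was filtered, and the filtrate was mixed 1:1 with 1-propanol. Solubility was derived from UV spectrum AUC (250–500 nm) relative to a 1-propanol/PBS reference. Run in triplicate.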

Raji = assay: Cytotoxicity against human Raji cells after 72 hrs by Cell Titre Glo assay; assay type: cell-based
In short: (§1)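 Human cells grown to 80% confluence were plated in 384-well format and received compound dilutions by pin tool. After 72 h at 37 °C in 5% CO2, viability was measured by CellTiter-Glo luminescence.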

BJ = assay: Cytotoxicity against human BJ cells after 72 hrs by Cell Titre Glo assay; assay type: cell-based; in short: as §1
HEK293 = assay: Cytotoxicity against HEK293 cells after 72 hrs by Cell Titre Glo assay; assay type: cell-based; conditions: Homo sapiens, HEK293, 72 h; in short: as §1
HepG2 = assay: Cytotoxicity against human HepG2 cells after 72 hrs by Cell Titre Glo assay; assay type: cell-based; conditions: HepG2, 72 h; in short: as §1
[2] = tested on: Trypanosoma brucei brucei; assay: Antitrypanosomal activity against Trypanosoma brucei brucei 221 after 48 hrs by Cell Titre Glo assay; assay type: functional, organism-based; conditions: Trypanosoma brucei, 221, 48 h
In short: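 Bloodstream-form parasites grown in HMI-9 with 10% heat-inactivated FBS, 10% Serum Plus and penicillin/streptomycin at 37 °C, 5% CO₂, to 1 × 10⁶ cells/mL. Diluted to 1 × 10⁴ cells/mL, then dosed with a DMSO dilution series by pin transfer. Incubated 48 h at 37 °C, 5% CO₂. Viability read by CellTiter-Glo luminescence. EC₅₀ from a variable-slope sigmoidal fit. Mean of six replicates, errors as 95% CI.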

[3] = Half life in human liver microsomes; assay type: ADME, Microsome
In short: (§2)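 Liver microsomes (human: pooled from 200 mixed-gender donors; mouse: female […]) were diluted in 0.1 M potassium phosphate, pH 7.4, with EDTA, then spiked from a 2 mM DMSO/acetonitrile compound stock. Reactions were started with cofactor solutions A+B and kept at 37 °C with shaking. Samples at 0, 0.5, 1, 2 and 4 h were quenched with cold methanol containing 10 μM warfarin and analysed by UPLC-MS (SIR). k = −2.303 × slope of log peak-area ratio versus time; t1/2 = 0.693/k.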

[4] = Half life in mouse liver microsomes; assay type: ADME, Microsome; in short: as §2
[5] = tested on: Trypanosoma brucei gambiense; assay: Antitrypanosomal activity against Trypanosoma brucei gambiense STIB930 after 70 hrs by Alamar Blue assay; assay type: functional, organism-based; conditions: STIB930, 70 h
In short: (§3)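 T. b. gambiense strains were grown in HMI-9 with 15% heat-inactivated FBS and 5% human serum. 10000 trypanosomes per well were seeded into serial drug dilutions and held 70 h at 37 °C in humidified 5% CO2. Resazurin was then added for a further 4–6 h, and fluorescence was read (ex 536/em 588 nm). IC50 was taken by linear regression from sigmoidal dose-inhibition curves.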

[6] = Permeability of the compound at pH 7.4 by PAMPA; assay type: ADME; conditions: for Papp: PAMPA, read-out: permeability
In short: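 Compound (10 mM DMSO stock) was diluted in system solution buffer pH 7.4 and placed in the donor chamber of a PAMPA sandwich whose membrane was coated with GIT lipid. Acceptor buffer filled the acceptor chamber, and the assembly was stirred for 30 min. Donor and acceptor UV spectra (250–500 nm) were compared with a reference to give the permeability coefficient. Run in triplicate.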

[7] = tested on: Trypanosoma brucei rhodesiense; assay: Antitrypanosomal activity against bloodstream forms of wild type Trypanosoma brucei rhodesiense STIB900 after 70 hrs by Alamar Blue assay; assay type: functional, organism-based; conditions: STIB900, 70 h
In short: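 T. b. rhodesiense STIB 900 was cultured in MEM with Earle's salts and Baltz supplements (0.2 mM 2-mercaptoethanol, 1 mM Na-pyruvate, 0.5 mM hypoxanthine, 15% heat-inactivated horse serum). 2000 bloodstream forms per well were exposed to serial drug dilutions for 70 h at 37 °C in humidified 5% CO2. Resazurin followed for 2–4 h, read by fluorescence (ex 536/em 588 nm). IC50 came from sigmoidal curves by linear regression.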

[8] = Kinetic solubility of the compound in PBS buffer at pH 3.0 after 18 hrs by UV spectrophotometric analysis; assay type: physicochemical; conditions: read-out: Kinetic_solubility
[9] = Permeability of the compound at pH 3.0 by PAMPA; assay type: ADME; conditions: read-out: permeability
[10] = tested on: Trypanosoma brucei brucei; assay: Antitrypanosomal activity against blood stream stage of Trypanosoma brucei brucei after 48 hrs by Cell Titre Glo assay; assay type: functional, organism-based
In short: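 Culture-adapted parasites were grown in HMI-9 with 10% heat-inactivated FBS, 10% Serum Plus and penicillin/streptomycin to 1 × 10⁶ cells/mL, then diluted to 1 × 10⁴ cells/mL. DMSO dilution series were pin-transferred and plates held 48 h at 37 °C in 5% CO2. After 30 min at room temperature, CellTiter-Glo was added and luminescence read after 8 min.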

[11] = tested on: Trypanosoma brucei gambiense; assay: Antitrypanosomal activity against Trypanosoma brucei gambiense KO48 after 70 hrs by Alamar Blue assay; assay type: functional, organism-based; conditions: KO48, 70 h; in short: as §3
[12] = tested on: Trypanosoma brucei gambiense; assay: Antitrypanosomal activity against Trypanosoma brucei gambiense DAL 898R after 70 hrs by Alamar Blue assay; assay type: functional, organism-based; in short: as §3

SMILES | Kinetic_solubility [1] | EC50 (Raji) [µM] | EC50 (BJ) [µM] | EC50 (HEK293) [µM] | EC50 (HepG2) [µM] | EC50 [2] [µM] | half-life [3] [h] | half-life [4] [h] | EC50 [5] [µM] | Papp [6] [nm/s] | EC50 [7] [µM] | permeability ([6]; pampa, BLD = below limit of detection) | solubility kinetic at 18 h [1] [µM] | solubility kinetic at 18 h [8] [µM] | Papp [9] [nm/s] | EC50 [10] [µM] | EC50 [11] [µM] | EC50 [12] [µM]
Cc1ccc(-c2nc3ccccc3s2)cc1NC(=O)c1cc([N+](=O)[O-])ccc1Cl | BLD | > 14 | > 14 | > 14 | > 14 | 0.006 | > 4 | > 4 | 0.036 | 410 | 0.013 | – | – | – | – | – | – | –
COc1ccc(-c2nc3ccccc3s2)cc1NC(=O)c1cc([N+](=O)[O-])ccc1Cl | BLD | > 25 | > 25 | > 25 | > 25 | 0.12 | 3.7 | > 4 | 0.063 | – | 0.073 | BLD | – | – | – | – | – | –
Cc1ccc(-c2nc3ccccc3s2)cc1NC(=O)c1cc([N+](=O)[O-])c(N2CCNCC2)cc1Cl | – | > 25 | 14.5 | > 25 | > 25 | – | > 4 | > 4 | 0.002 | 40 | 0.007 | – | 0.08 (≈ 0.0406 µg/mL) | 1.15 (≈ 0.584 µg/mL) | 6 | – | – | –
O=C(Nc1ccc(F)c(-c2nc3ccccc3s2)c1)c1cc([N+](=O)[O-])c(N2CCNCC2)cc1Cl | – | > 25 | > 25 | > 25 | > 25 | 0.058 | > 4 | > 4 | 0.17 | – | 0.14 | – | – | – | – | – | – | –
CN1CCN(c2cc(Cl)c(C(=O)Nc3cccc(-c4nc5ccccc5s4)c3)cc2[N+](=O)[O-])CC1 | BLD | 14.5 | > 25 | 14.2 | 8.6 | 0.11 | 3.3 | 0.81 | 0.16 | 3660 | 0.21 | – | – | 46 (≈ 23.4 µg/mL) | 1080 | – | – | –
O=C(Nc1cccc(-c2nc3ccccc3s2)c1)c1cc([N+](=O)[O-])c(N2CCNCC2)cc1Cl | – | > 25 | > 25 | 12.7 | 5.3 | 0.19 | – | – | – | 2760 | – | – | 0.72 (≈ 0.356 µg/mL) | 0.98 (≈ 0.484 µg/mL) | < 10 | – | – | –
O=C(Nc1cccc(-c2nc3ccccc3s2)c1)c1cc([N+](=O)[O-])c(N2CCOCC2)cc1Cl | – | > 25 | > 25 | > 25 | > 25 | 0.22 | – | – | – | 180 | – | – | 0.37 (≈ 0.183 µg/mL) | 0.07 (≈ 0.0346 µg/mL) | 1060 | – | – | –
O=C(Nc1ccc2oc(-c3ccc(F)cc3)nc2c1)c1cc([N+](=O)[O-])ccc1Cl | – | – | – | – | – | 6 | – | – | 0.42 | – | 3.8 | – | – | – | – | 0.64 | 2.6 | 4.4
Cc1ccc(-c2nc3ccccc3s2)cc1NC(=O)c1cc([N+](=O)[O-])c(N2CCN(C)CC2)cc1Cl | – | > 25 | > 25 | > 25 | > 25 | 0.041 | 1.6 | 1.3 | 0.001 | 740 | 0.011 | – | 0.7 (≈ 0.365 µg/mL) | 0.56 (≈ 0.292 µg/mL) | 600 | – | – | –
O=C(Nc1cccc(-c2nc3ccccc3o2)c1)c1cc([N+](=O)[O-])ccc1Cl | – | > 25 | > 25 | > 25 | > 25 | 0.48 | – | – | 0.21 | 450 | 0.37 | – | 0.47 (≈ 0.185 µg/mL) | – | – | 0.29 | 0.46 | 0.62
O=C(Nc1ccc(Cl)c(C(F)(F)F)c1)c1cc([N+](=O)[O-])ccc1Cl | – | > 27 | > 27 | > 27 | > 27 | 1.1 | – | – | 0.82 | 80 | 1.8 | – | 0.58 (≈ 0.22 µg/mL) | – | – | – | 1.3 | 1.6
O=C(Nc1nc(-c2ccc(F)c(F)c2)cs1)c1cc([N+](=O)[O-])ccc1Cl | BLD | 13 | > 27 | 8.3 | > 27 | 2.5 | – | – | 0.56 | 370 | 1.5 | – | – | – | – | – | 0.63 | 1.6
O=C(Nc1cccc(-c2nc3ccccc3s2)c1)c1cc([N+](=O)[O-])ccc1Cl | – | > 27 | > 27 | > 27 | > 25 | 0.19 | 1 | 0.18 | 0.11 | 120 | 0.16 | – | 0.58 (≈ 0.238 µg/mL) | 0.51 (≈ 0.209 µg/mL) | 510 | – | 0.17 | 0.2
N=C(N)c1ccc(OCCCCCOc2ccc(C(=N)N)cc2)cc1 [PENTAMIDINE] | – | – | – | – | – | 0.012 | – | – | 0.0007 | – | 0.0006 | – | – | – | – | – | 0.051 | 0.0009
